Series [1] in a line: Drug uptake in C57BL/6 mouse blood at 60 umol/kg, po dosed in carboxymethyl cellulose 0.5% w/v in water/Tween 80 (99.5/0.5, v/v) measured 4 hrs post dosing by LC/MS/MS analysis. It is filed as ADME, organism-based. The following applies: read-out: Drug uptake. The gist of the method:
(§1)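 Male C57BL/6 mice dosed by oral gavage, 10 mL/kg. Blood sampled 0.25, 0.5, 1, 2, 4, 6 h; brain at 1 and/or 4 h; n = 3 per time. Blood acetonitrile-precipitated, brain water-homogenized then precipitated; LC-MS/MS with weighted linear calibration.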

Series [2] in a line: Ratio of drug uptake in brain to blood in C57BL/6 mouse at 2 umol/kg, iv dosed in N-methyl pyrrolidone/blank plasma (10:90 v/v) measured 1 hr post dosing by LC/MS/MS analysis. Type of series: ADME, organism-based. The gist of the method:
(§2)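 Male C57BL/6 mice, saphenous vein injection under light anesthesia, 5 mL/kg. Blood at 5, 30 min and 1, 2, 4, 6, 8 h; brain at 5 min, 1, 4, 8 h; n = 3/time. LC-MS/MS after acetonitrile precipitation (brain water-homogenized). Noncompartmental analysis, 1/Y weighting, terminal slope from ≥3 points.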

Series [3] in a line: Half life in C57BL/6 mouse at 2 umol/kg, iv dosed in N-methyl pyrrolidone/blank plasma (10:90 v/v) by LC/MS/MS analysis. Type of series: ADME, organism-based. In outline: as §2
Series [4] relates to Brain. The series is described as follows: Drug uptake in C57BL/6 mouse brain at 6 umol/kg, po dosed in carboxymethyl cellulose 0.5% w/v in water/Tween 80 (99.5/0.5, v/v) measured 4 hrs post dosing by LC/MS/MS analysis. It is filed as ADME, organism-based. The following applies: in vivo. In outline: as §1
A short description of series [5]: Drug uptake in C57BL/6 mouse blood at 2 umol/kg, iv dosed in N-methyl pyrrolidone/blank plasma (10:90 v/v) measured 1 hr post dosing by LC/MS/MS analysis. It is filed as ADME, organism-based. To be noted: read-out: Drug uptake. The gist of the method: as §2
The nature of series [6]: AUC (0 to infinity) in C57BL/6 mouse at 6 umol/kg, po dosed in carboxymethyl cellulose 0.5% w/v in water/Tween 80 (99.5/0.5, v/v) by LC/MS/MS analysis. Further details: dose 6 umol/kg, time infinity, route oral. It is filed as ADME, organism-based. The following applies: in vivo. The gist of the method: (§3)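 Male C57BL/6 mice were dosed by oral gavage at 10 mL/kg. Blood was sampled at 0.25, 0.5, 1, 2, 4 and 6 h postdose, extracted by acetonitrile precipitation and quantified by LC-MS/MS (typical LLOQ 0.4 ng/mL). AUCinf was obtained by noncompartmental analysis of concentration–time profiles, weighting 1/Y, with at least three terminal log-linear points.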

A short description of series [7]: Drug uptake in APP51/16 transgenic mouse blood at 180 umol/kg, po measured 4 hrs post dosing by LC/MS/MS analysis. The following applies: read-out: Drug uptake. It is filed as ADME, organism-based. The gist of the method:
(§4)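 APP51/16 transgenic mice given oral gavage (10 mL/kg); blood and forebrain taken at 4 h postdose. Blood extracted by acetonitrile precipitation; brain homogenized in water, then acetonitrile-precipitated. LC-MS/MS quantitation against weighted linear calibration of analyte/internal standard area ratio.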

The test system of series [8] is MDR1 (human). Kind of series: Apparent permeability across MDCK cells expressing human MDR1 at 5 uM after 2 hrs by LC-MS analysis. To be noted: dog. Type of series: ADME, cell-based, Canis lupus familiaris. The gist of the method:
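MDCK cells retrovirally transduced with human MDR1, seeded on transwells ≥3 days; bidirectional transport at 5 μM, 2 h, 37 °C, LC/MS quantitation. Papp = (dQ/dt)/(A·C0), A 0.11 cm2; ER = Papp B>A / Papp A>B. Means of at least three experiments.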

Series [9] concerns Mus musculus. The series is described as follows: Antialzheimer activity in APP51/16 transgenic mouse expressing human APP51/16Npa and mouse Thy1 assessed as reduction in amyloid beta (1 to 40) reduction at 180 umol/kg, po measured 4 hrs post dosing. Type of series: functional. Also on record: scale not given: the % may be the effect or the level left. The gist of the method:
(§5)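 Hemizygous APP51/16 mice (human APP751 wild-type under murine Thy-1 cassette, C57BL/6 background) gavaged (10 mL/kg), decapitated at 4 h. Forebrain homogenized in TBS with protease inhibitors, 1% TX-100 extract, spun 100000 rpm 30 min 4 °C. Aβ40 by 6E10 electrochemiluminescence immunoassay against spiked nontransgenic extract standards; C99 by APP-C8 western blot, densitometry. Two-tailed Student's t test versus vehicle.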

Series [10] relates to Brain. The series is described as follows: Drug uptake in APP51/16 transgenic mouse brain at 180 umol/kg, po measured 4 hrs post dosing by LC/MS/MS analysis. It is filed as ADME, organism-based. To be noted: in vivo. In outline:
as §4

Series [11] is described as follows: Volume of distribution at steady state in C57BL/6 mouse at 2 umol/kg, iv dosed in N-methyl pyrrolidone/blank plasma (10:90 v/v) by LC/MS/MS analysis. To be noted: read-out: Vdss. It is filed as ADME, organism-based. In outline: as §2
Series [12] in a line: Blood clearance in C57BL/6 mouse at 2 umol/kg, iv dosed in N-methyl pyrrolidone/blank plasma (10:90 v/v) by LC/MS/MS analysis. It is filed as ADME, organism-based. The gist of the method:
as §2

A short description of series [13]: AUC (0 to infinity) in C57BL/6 mouse at 2 umol/kg, iv dosed in N-methyl pyrrolidone/blank plasma (10:90 v/v) by LC/MS/MS analysis. Also on record: dose 2 umol/kg, time infinity, route intravenous. Type of series: ADME, organism-based. In outline: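 Male C57BL/6 mice got a single injection into the saphenous vein under light anaesthesia at 5 mL/kg. Blood was taken at 5 and 30 min and 1, 2, 4, 6 and 8 h (n = 3 per time). Blood was extracted by acetonitrile precipitation and quantified by LC-MS/MS against a weighted linear calibration. AUC came from noncompartmental analysis with 1/Y weighting.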

Series [14] concerns Mus musculus. Kind of series: Antialzheimer activity in APP51/16 transgenic mouse expressing human APP51/16Npa and mouse Thy1 assessed as reduction in brain C99 level reduction at 180 umol/kg, po measured 4 hrs post dosing. It is filed as functional. Further details: scale not given: the % may be the effect or the level left. In outline:
as §5

Series [15] is described as follows: Drug uptake in C57BL/6 mouse blood at 6 umol/kg, po dosed in HS15/propylenglycol/citrate buffer, pH 4.75, 50 mM (10/5/85, v/v/v) measured 1 hr post dosing by LC/MS/MS analysis. Type of series: ADME, organism-based. The following applies: read-out: Drug uptake. The gist of the method:
as §1

The target of series [16] is Cytochrome P450 3A4 (Homo sapiens, UniProt P08684). Kind of series: Inhibition of CYP3A4. It is filed as ADME.
Series [17] is described as follows: Drug uptake in C57BL/6 mouse blood at 60 umol/kg, po dosed in HS15/propylenglycol/citrate buffer, pH 4.75, 50 mM (10/5/85, v/v/v) measured 4 hrs post dosing by LC/MS/MS analysis. Type of series: ADME, organism-based. To be noted: read-out: Drug uptake. In outline: as §1
Series [18] in a line: Oral bioavailability in C57BL/6 mouse at 6 umol/kg dosed in HS15/propylenglycol/citrate buffer, pH 4.75, 50 mM (10/5/85, v/v/v) by LC/MS/MS analysis. It is filed as ADME, organism-based. The following applies: in vivo. In outline:
(§6)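 Oral gavage (10 mL/kg) to male C57BL/6 mice with iv reference segment (2 μmol/kg, NMP/blank plasma 10:90). Noncompartmental analysis of LC-MS/MS blood profiles, 1/Y weighting; %F = dose-normalized oral AUC / dose-normalized iv AUC × 100, assuming linear pharmacokinetics between doses.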

Series [19] is described as follows: AUC (0 to infinity) in C57BL/6 mouse at 6 umol/kg, po dosed in HS15/propylenglycol/citrate buffer, pH 4.75, 50 mM (10/5/85, v/v/v) by LC/MS/MS analysis. Further details: dose 6 umol/kg, time infinity, route oral. Type of series: ADME, organism-based. The following applies: plasma. The gist of the method: as §3
A short description of series [20]: Oral bioavailability in C57BL/6 mouse at 60 umol/kg dosed in HS15/propylenglycol/citrate buffer, pH 4.75, 50 mM (10/5/85, v/v/v) by LC/MS/MS analysis. It is filed as ADME, organism-based. To be noted: in vivo. The gist of the method:
as §6

The term Kp denotes tissue or fluid exposure divided by exposure in the circulation. Broadly, the half-life is the time needed for the level to fall by half in the phase considered. Usually AUC(0-inf) stands for total exposure, with the tail of the curve extrapolated. One may read the Papp as the rate of passage across a membrane or cell layer, normalised by area and donor concentration. The term clearance denotes the rate of elimination divided by the concentration. The term IC50 denotes the point on the concentration scale where inhibition reaches its midpoint. Usually bioavailability stands for the share of a dose that reaches the circulation, judged against a reference dose that is usually intravenous.

Chain of Cytochrome P450 3A4 (P08684 whole entry): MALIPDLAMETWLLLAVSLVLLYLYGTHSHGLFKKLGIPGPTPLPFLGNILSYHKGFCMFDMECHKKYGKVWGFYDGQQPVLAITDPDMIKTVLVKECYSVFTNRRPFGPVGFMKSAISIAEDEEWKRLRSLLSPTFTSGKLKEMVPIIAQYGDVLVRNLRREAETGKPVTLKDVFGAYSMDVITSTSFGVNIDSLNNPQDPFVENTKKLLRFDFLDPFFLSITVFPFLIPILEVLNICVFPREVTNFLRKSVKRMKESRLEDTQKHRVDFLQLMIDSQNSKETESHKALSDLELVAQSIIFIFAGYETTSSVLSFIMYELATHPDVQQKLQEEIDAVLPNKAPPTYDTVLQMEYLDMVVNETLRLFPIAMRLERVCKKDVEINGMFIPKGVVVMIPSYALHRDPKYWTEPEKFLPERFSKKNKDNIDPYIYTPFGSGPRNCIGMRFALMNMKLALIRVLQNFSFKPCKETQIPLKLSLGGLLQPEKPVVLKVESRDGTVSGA

Take `CC(C)(C)c1cccc(CN[C@H]2CS(=O)(=O)C[C@@H](Cc3cc(F)c(N)c(OCC(F)(F)F)c3)[C@@H]2O)c1`: the values for the concentration at 4 h in [1] and in series [7] were 1860 nM and 10200 nM, respectively. In addition, the Kp at 1 h in series [2] worked out at 1.8. In [3], the half-life was 1.4 h. The figures for the Drug uptake in series [4] and in series [10] were 0.11 nmol/g and 1.8 nmol/g, respectively. The concentration at 1 h in series [5] came out at 60 nM. For the same compound, the AUC(0-inf) in series [6] came to 0.466 µM·h; in series [13], 0.3 µM·h. Also, the Papp at 2 h, 5 µM in series [8] turned out to be 25 ×10⁻⁶ cm/s. Moreover, the Activity is 31% in series [9] and 34% in [14]. In series [11], the Vd was determined as 7.2 L/kg. Also, the clearance in [12] was 111 mL/min/kg.
In series [3], `CC(C)(C)c1cccc(CN[C@H]2CS(=O)(=O)C[C@@H](Cc3cc(F)c(N)c(OC(C(F)(F)F)C(F)(F)F)c3)[C@@H]2O)c1` had a half-life of 2.9 h. Moreover, the concentration at 1 h in series [15] stood at 60 nM. This compound displayed an IC50 in series [16] of 300 nM. Also, the concentration at 4 h was found to be 3700 nM in series [7] and 190 nM in series [17]. The Papp at 2 h, 5 µM in [8] was determined as 3 ×10⁻⁶ cm/s. Besides, the bioavailability turned out to be 32% in series [18] and 33% in series [20]. Also, the Activity was 6% in series [9] and 22% in series [14]. Also, the AUC(0-inf) in series [19] stood at 0.398 µM·h; in series [13], 0.407 µM·h. Moreover, in [10], the Drug uptake is 1.5 nmol/g. Further, in series [11], the Vd is 16.3 L/kg. The same compound yielded a clearance in series [12] of 82 mL/min/kg.

For the origin of these results see ChEMBL document CHEMBL2046351, “Discovery of cyclic sulfone hydroxyethylamines as potent and selective β-site APP-cleaving enzyme 1 (BACE1) inhibitors: structure-based design and in vivo reduction of amyloid β-peptides” (J Med Chem, 2012).
